Measured values published in ChEMBL document CHEMBL1155442, “Click chemistry approach to new N-substituted aminocyclitols as potential pharmacological chaperones for Gaucher disease” (J Med Chem, 2010).
Calls of active or inactive are those of the source. The rule behind the calls is not given here.

Experiments:
Oryza sativa [1] = assay: Inhibition of rice alpha-glucosidase at 0.1 mM
Oryza sativa [2] = assay: Inhibition of rice alpha-galactosidase at 0.1 mM
[3] = biological target: T1, Lysosomal acid glucosylceramidase (Homo sapiens, UniProt P04062); assay: Competitive inhibition of beta-glucocerebrosidase at pH 5.2 by Lineweaver-Burke plot analysis
T1 sequence (P04062 whole entry): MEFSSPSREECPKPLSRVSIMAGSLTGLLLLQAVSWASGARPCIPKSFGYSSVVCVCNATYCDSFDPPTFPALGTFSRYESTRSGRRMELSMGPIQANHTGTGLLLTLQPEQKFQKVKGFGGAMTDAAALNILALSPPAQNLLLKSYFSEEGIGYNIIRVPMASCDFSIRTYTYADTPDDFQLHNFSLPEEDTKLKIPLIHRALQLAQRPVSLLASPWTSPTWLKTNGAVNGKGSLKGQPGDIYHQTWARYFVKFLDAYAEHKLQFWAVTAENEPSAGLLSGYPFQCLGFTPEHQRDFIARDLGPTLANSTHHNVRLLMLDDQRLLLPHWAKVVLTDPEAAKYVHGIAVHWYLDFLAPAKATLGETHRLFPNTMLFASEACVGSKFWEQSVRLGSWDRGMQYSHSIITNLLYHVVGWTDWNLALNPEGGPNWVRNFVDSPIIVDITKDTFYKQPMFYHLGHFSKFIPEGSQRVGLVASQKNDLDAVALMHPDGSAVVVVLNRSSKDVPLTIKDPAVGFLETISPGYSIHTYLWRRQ

Saccharomyces cerevisiae = assay: Inhibition of yeast alpha-glucosidase at 0.1 mM
[4] = Cytotoxicity against human fibroblast at 300 uM after 24 hrs by MTT assay; type: cell-based
[5] = biological target: T1, Lysosomal acid glucosylceramidase; assay: Inhibition of recombinant beta-glucocerebrosidase after 10 mins by fluorimetry
Method in brief: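 Imiglucerase (0.1 mg/mL stock) in McIlvaine buffer, pH 5.2 or 7.4, with 0.2% sodium taurocholate and 0.1% Triton X-100. Preincubated 30 min at 37 °C with or without inhibitor. Then 4 mM 4-methylumbelliferyl-β-D-glucopyranoside added for 10 min at 37 °C. Stopped with glycine/NaOH pH 10.6; 4-MU read at ex 355/em 460 nm. IC50 from % activity vs log[I], at least five concentrations.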

Prunus dulcis = assay: Inhibition of sweet almond beta-glucosidase at 0.1 mM
[6] = biological target: T1, Lysosomal acid glucosylceramidase; assay: Inhibition of recombinant beta-glucocerebrosidase at pH 5.2 after 10 mins by fluorimetry
[7] = biological target: T2, Lysosomal acid glucosylceramidase (Homo sapiens) (UniProt P04062); assay: Inhibition of beta-glucocerebrosidase in human fibroblast at 50 uM after 24 hrs by fluorescence assay
T2 sequence (whole entry): T1 sequence (P04062 whole entry)
Method in brief: (§1)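 Wild-type human fibroblasts exposed to compound for 24 h (10, 20 or 50 μM, as listed) with 5 mM substrate. Cellular GCase activity then measured.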

[8] = biological target: T3, Beta-galactosidase (Bos taurus) (UniProt Q58D55); assay: Inhibition of bovine liver beta-galactosidase at 0.1 mM
T3 sequence (whole entry): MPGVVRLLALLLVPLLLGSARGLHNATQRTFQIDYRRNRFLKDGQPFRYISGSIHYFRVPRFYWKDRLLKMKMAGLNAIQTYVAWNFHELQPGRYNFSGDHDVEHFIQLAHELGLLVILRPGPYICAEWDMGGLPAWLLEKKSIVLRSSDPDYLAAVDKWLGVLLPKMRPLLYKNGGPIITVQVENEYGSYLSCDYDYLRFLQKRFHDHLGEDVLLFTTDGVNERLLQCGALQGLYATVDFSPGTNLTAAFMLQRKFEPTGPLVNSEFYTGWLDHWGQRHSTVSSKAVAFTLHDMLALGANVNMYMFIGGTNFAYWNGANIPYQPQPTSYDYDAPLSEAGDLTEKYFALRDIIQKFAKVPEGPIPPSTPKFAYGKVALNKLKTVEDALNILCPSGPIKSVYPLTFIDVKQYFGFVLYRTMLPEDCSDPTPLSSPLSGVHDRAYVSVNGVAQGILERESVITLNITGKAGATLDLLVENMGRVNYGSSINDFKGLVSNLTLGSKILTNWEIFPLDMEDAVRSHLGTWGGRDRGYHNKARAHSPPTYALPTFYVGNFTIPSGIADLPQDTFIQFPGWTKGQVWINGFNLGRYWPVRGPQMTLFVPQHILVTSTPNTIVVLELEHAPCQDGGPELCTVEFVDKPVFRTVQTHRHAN

[9] = Dissociation constant, pKa of the compound; type: physicochemical
[10] = biological target: T1, Lysosomal acid glucosylceramidase; assay: Inhibition of recombinant beta-glucocerebrosidase at pH 7.4 after 10 mins by fluorimetry
[11] = biological target: T2, Lysosomal acid glucosylceramidase (Homo sapiens); assay: Binding affinity to recombinant beta-glucocerebrosidase assessed as enzymatic activity at 50 uM after 60 mins by thermal stabilization assay relative to control
[12] = biological target: T2, Lysosomal acid glucosylceramidase (Homo sapiens); assay: Binding affinity to recombinant beta-glucocerebrosidase assessed as enzymatic activity at 50 uM after 20 mins by thermal stabilization assay relative to control
[13] = biological target: T2, Lysosomal acid glucosylceramidase (Homo sapiens); assay: Binding affinity to recombinant beta-glucocerebrosidase assessed as enzymatic activity at 100 uM after 20 mins by thermal stabilization assay relative to control
[14] = biological target: T2, Lysosomal acid glucosylceramidase (Homo sapiens); assay: Binding affinity to recombinant beta-glucocerebrosidase assessed as enzymatic activity at 100 uM after 60 mins by thermal stabilization assay relative to control
[15] = biological target: T2, Lysosomal acid glucosylceramidase (Homo sapiens); assay: Binding affinity to recombinant beta-glucocerebrosidase assessed as enzymatic activity at 150 uM after 40 mins by thermal stabilization assay relative to control
[16] = biological target: T2, Lysosomal acid glucosylceramidase (Homo sapiens); assay: Binding affinity to recombinant beta-glucocerebrosidase assessed as enzymatic activity at 150 uM after 60 mins by thermal stabilization assay relative to control
[17] = biological target: T2, Lysosomal acid glucosylceramidase (Homo sapiens); assay: Binding affinity to recombinant beta-glucocerebrosidase assessed as enzymatic activity at 100 uM after 40 mins by thermal stabilization assay relative to control
[18] = biological target: T2, Lysosomal acid glucosylceramidase (Homo sapiens); assay: Binding affinity to recombinant beta-glucocerebrosidase assessed as enzymatic activity at 50 uM after 40 mins by thermal stabilization assay relative to control
[19] = biological target: T2, Lysosomal acid glucosylceramidase (Homo sapiens); assay: Binding affinity to recombinant beta-glucocerebrosidase assessed as enzymatic activity at 150 uM after 20 mins by thermal stabilization assay relative to control
[20] = Cytotoxicity against human fibroblast after 24 hrs by MTT assay; type: cell-based; details: human fibroblasts
[21] = biological target: T2, Lysosomal acid glucosylceramidase (Homo sapiens); assay: Inhibition of beta-glucocerebrosidase in human fibroblast at 10 uM after 24 hrs by fluorescence assay; method in brief: as §1
[22] = biological target: T2, Lysosomal acid glucosylceramidase (Homo sapiens); assay: Inhibition of beta-glucocerebrosidase in human fibroblast at 20 uM after 24 hrs by fluorescence assay; method in brief: as §1
[23] = Selectivity index, ratio of CC50 for human fibroblast to Ki for beta-glucocerebrosidase

Row | Structure (SMILES) | inhibition (Oryza sativa [1]) | inhibition (Oryza sativa [2]) | Ki [3] | inhibition (Saccharomyces cerevisiae) | Activity [4] | IC50 [5] | inhibition (Prunus dulcis) | IC50 [6] | inhibition [7] | inhibition [8] | pKa [9] | IC50 [10] | fold change (FC) [11] | fold change (FC) [12] | fold change (FC) [13] | fold change (FC) [14] | fold change (FC) [15] | fold change (FC) [16] | fold change (FC) [17] | fold change (FC) [18] | other results
1 | CCCCCCCCn1cc(CN[C@H]2[C@H](O)[C@@H](O)[C@H](O)[C@@H](O)[C@@H]2O)nn1 | inactive | inactive | 1.8 µM | inactive | Non-toxic | 1.05 µM | inactive | 1 µM | 20% | inactive | 7.7 | 1.1 µM | – | – | – | – | – | – | – | – | –
2 | CCCCCCCCCCN[C@H]1[C@H](O)[C@@H](O)[C@H](O)[C@@H](O)[C@@H]1O | – | – | 0.3 µM | – | Non-toxic | – | – | 1.8 µM | – | – | – | – | 2.24 | 1.29 | 1.84 | 4.89 | 5.85 | 11.3 | 4.49 | 2.33 | fold change (FC) [19]: 1.99
3 | CCCCn1cc(CN[C@H]2[C@H](O)[C@@H](O)[C@H](O)[C@@H](O)[C@@H]2O)nn1 | inactive | inactive | – | inactive | Non-toxic | 178 µM | inactive | 178 µM | < 5% | inactive | 7.2 | – | – | – | – | – | – | – | – | – | –
4 | O[C@@H]1[C@@H](O)[C@H](O)[C@@H](NCc2cn(CCc3ccccc3)nn2)[C@H](O)[C@H]1O | inactive | inactive | 19.1 µM | inactive | Non-toxic | 10.7 µM | inactive | 10.8 µM | < 5% | inactive | 7.8 | 25 µM | – | – | – | – | – | – | – | – | –
5 | CCCCCCCCCCn1cc(CCCN[C@H]2[C@H](O)[C@@H](O)[C@H](O)[C@@H](O)[C@@H]2O)nn1 | inactive | inactive | 7.6 µM | inactive | – | 3.47 µM | inactive | 3.5 µM | 20% | inactive | 9.9 | 1.2 µM | – | – | – | – | – | – | – | – | CC50 at 24 h [20]: 170 µM
6 | CCCCCCCCCCCCCCn1cc(CN[C@H]2[C@H](O)[C@@H](O)[C@H](O)[C@@H](O)[C@@H]2O)nn1 | inactive | inactive | 0.08 µM | inactive | – | 0.0891 µM | inactive | 0.09 µM | Toxic | inactive | 7.7 | 0.1 µM | 13.8 | 2.82 | 2.88 | 13.2 | 5.91 | 9.4 | 7.48 | 7.86 | inhibition [21]: 93%; inhibition [22]: Toxic; CC50 at 24 h [20]: 19 µM; Selectivity Index [23]: 237; fold change (FC) [19]: 2.67
7 | CCCCCCCCCN1C[C@H](O)[C@@H](O)[C@H](O)[C@H]1CO | – | – | – | – | Non-toxic | – | – | – | – | – | – | – | – | – | – | – | – | – | – | – | –
8 | CCCCN1C[C@H](O)[C@@H](O)[C@H](O)[C@H]1CO | – | – | – | – | Non-toxic | – | – | – | – | – | – | – | – | – | – | – | – | – | – | – | –
9 | CCCCCCCCn1cc(CCN[C@H]2[C@H](O)[C@@H](O)[C@H](O)[C@@H](O)[C@@H]2O)nn1 | inactive | inactive | – | inactive | Non-toxic | 166 µM | inactive | 167 µM | < 5% | inactive | 9.1 | 55.9 µM | – | – | – | – | – | – | – | – | –
10 | CCCCCCCCCn1cc(CN[C@H]2[C@H](O)[C@@H](O)[C@H](O)[C@@H](O)[C@@H]2O)nn1 | inactive | inactive | 0.33 µM | inactive | Non-toxic | 0.224 µM | inactive | 0.2 µM | 50% | inactive | 7.1 | 0.2 µM | 9.95 | 2.06 | 2.28 | 13 | 7.23 | 15.5 | 6.71 | 5.69 | Selectivity Index [23]: >=900; fold change (FC) [19]: 2.34
11 | CCCCCCCCn1cc(CCCN[C@H]2[C@H](O)[C@@H](O)[C@H](O)[C@@H](O)[C@@H]2O)nn1 | inactive | inactive | 19.9 µM | inactive | – | 35.5 µM | inactive | 35.4 µM | 40% | inactive | 9.4 | 18.2 µM | – | – | – | – | – | – | – | – | CC50 at 24 h [20]: 97 µM
12 | CCCCCCCCCn1cc(CCN[C@H]2[C@H](O)[C@@H](O)[C@H](O)[C@@H](O)[C@@H]2O)nn1 | inactive | inactive | – | inactive | Non-toxic | 44.7 µM | inactive | 44.7 µM | < 5% | inactive | 9.1 | 11 µM | 4.62 | 2.22 | 2.32 | 7.6 | 6.1 | 9.44 | 5.75 | 4.54 | fold change (FC) [19]: 2.37
13 | CCCOCCCCCCn1cc(CN[C@H]2[C@H](O)[C@@H](O)[C@H](O)[C@@H](O)[C@@H]2O)nn1 | inactive | inactive | 2.4 µM | inactive | Non-toxic | 7.41 µM | inactive | 7.4 µM | < 5% | inactive | 7.1 | 6.2 µM | – | – | – | – | – | – | – | – | –
